Molecules are shown by their SMILES. Where a name gives a salt, the structure may show the parent alone.

Test [1] addresses T1, Sodium- and chloride-dependent GABA transporter 2 (Mus musculus, UniProt P31649).
T1 sequence (P31649 whole entry): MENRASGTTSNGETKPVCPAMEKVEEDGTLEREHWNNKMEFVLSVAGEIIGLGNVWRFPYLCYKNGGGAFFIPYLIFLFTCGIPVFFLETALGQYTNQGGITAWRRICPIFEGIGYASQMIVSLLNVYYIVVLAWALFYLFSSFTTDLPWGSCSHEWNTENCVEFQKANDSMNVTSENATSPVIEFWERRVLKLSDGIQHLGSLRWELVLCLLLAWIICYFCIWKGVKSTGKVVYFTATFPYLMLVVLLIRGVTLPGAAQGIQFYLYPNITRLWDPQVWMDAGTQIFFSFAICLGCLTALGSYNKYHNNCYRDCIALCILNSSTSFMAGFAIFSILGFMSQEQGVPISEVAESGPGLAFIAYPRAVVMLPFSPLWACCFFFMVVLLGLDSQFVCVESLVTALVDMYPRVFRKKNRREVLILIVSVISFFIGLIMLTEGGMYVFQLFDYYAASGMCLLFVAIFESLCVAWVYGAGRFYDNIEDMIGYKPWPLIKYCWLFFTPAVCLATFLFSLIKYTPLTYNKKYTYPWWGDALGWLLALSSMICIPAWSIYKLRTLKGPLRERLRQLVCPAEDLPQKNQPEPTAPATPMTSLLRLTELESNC
Nature of the test: Inhibition of mouse GAT2-mediated [3H]GABA uptake expressed in human HEK cells. Summed up:
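The value is pIC50, given as mean ± SEM of three independent experiments, each run in triplicate. Where only two experiments were run, uptake is reported rather than pIC50.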

In test [2] the target is T2, Sodium- and chloride-dependent GABA transporter 3 (Mus musculus, UniProt P31650).
T2 sequence (P31650 whole entry): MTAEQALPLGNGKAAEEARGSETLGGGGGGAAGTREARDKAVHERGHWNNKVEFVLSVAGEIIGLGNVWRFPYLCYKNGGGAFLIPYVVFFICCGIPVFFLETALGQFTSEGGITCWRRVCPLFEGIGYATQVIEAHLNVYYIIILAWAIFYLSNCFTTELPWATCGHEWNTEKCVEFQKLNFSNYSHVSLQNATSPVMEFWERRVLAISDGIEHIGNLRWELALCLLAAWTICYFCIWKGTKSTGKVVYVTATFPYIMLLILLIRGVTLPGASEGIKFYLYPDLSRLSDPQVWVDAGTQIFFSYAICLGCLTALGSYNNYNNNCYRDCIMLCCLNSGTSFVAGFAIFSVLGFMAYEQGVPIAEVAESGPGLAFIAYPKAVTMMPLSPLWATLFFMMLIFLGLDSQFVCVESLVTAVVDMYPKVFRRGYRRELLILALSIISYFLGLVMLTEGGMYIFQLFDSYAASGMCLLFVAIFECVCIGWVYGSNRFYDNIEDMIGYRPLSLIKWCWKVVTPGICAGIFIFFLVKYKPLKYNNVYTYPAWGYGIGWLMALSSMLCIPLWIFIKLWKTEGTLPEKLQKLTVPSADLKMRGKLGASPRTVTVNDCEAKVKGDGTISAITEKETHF
Kind of test: Inhibition of mouse GAT3-mediated [3H]GABA uptake expressed in human HEK cells assessed as specific binding remaining at 1 mM.

Turning to `COc1ccc(C2(O)CCN(CCCn3c4ccccc4c4ccccc43)CC2)cc1` [1-(3-(9H-carbazol-9-yl)propyl)-4-(4-methoxyphenyl)piperidin-4-ol], in test [1], the half-maximal inhibitory concentration (IC50) (commonly the point on the concentration scale where inhibition reaches its midpoint) is 1.4 µM. On the same count and under the same terms, as for `Cc1ccsc1C(=CCCN(C)C1CCCc2o[nH]c(=O)c21)c1sccc1C` (stereo not drawn) [4-((4,4-bis(3-methylthiophen-2-yl)but-3-enyl)(methyl)amino)-4,5,6,7-tetrahydrobenzo[d]isoxazol-3-ol], the figure is 22 µM. In the case of `O=C(O)CCCCCCn1ccnc1` [7-Imidazol-1-yl-heptanoic acid; hydrochloride], in test [2], the IC50 was 776 µM.
